H69AR growth 86K: proliferation blockers of H69AR lung cancer cells, primary screen, cell-based, human, 86K library; viability, % at 10 µM; H69AR lung tumor viability, ATP luminescence, 72 h; active compounds read low; 6% of 85,000 active;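 active means viability at or below 40%; inactive means viability above 40%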;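 further: multidrug resistant small cell line overexpressing MRP-1 efflux transporter; 100% = mean luminescence of untreated control wells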
bCat KO growth: primary screen for growth suppressors in beta-catenin knockout HCT116 cells (colon tumor, human); HCT116 beta-catenin knockout viability, CellTiter-Glo, 60 h; active compounds read low; viability, % at 10 µM; 1.5% of 140,000 active;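 active means viability at or under a set limit, the compound median less 4 SD, cut at about 6% in these data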;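 further: 0% = Hyamine 1622 control at 20 µM and 100% = untreated cell control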
Fibroblast inh: antiproliferative effect on LL 47 fibroblasts – human, LL 47 cells, CellTiter-Glo luminescence, primary screen | LL 47 human lung fibroblast viability, ATP luminescence; active compounds read low | viability, % at 10 µM | 1.1% of 85,000 active | AID 719, 2007;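 active means viability at or below 50% in the single dose screen; inactive means viability above 50%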;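 further: compound exposure lasted 72 h before the ATP readout; 100% = median luminescence of untreated cell-only wells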
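Signal: luminescent ATP detection, CellTiter-Glo; assay system: LL 47 human lung fibroblasts; input: 1,150 cells/well; incubation: overnight cell rest, 72 h compound treatment at 37 °C; measure: % viability versus median cells-only luminescence; medium: IMEM growth medium with 15% fetal bovine serum; dosing: compound addition at 0.1% DMSO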
HCT116 PTEN-null: growth suppression of PTEN-null HCT116, primary screen, cell-based, CellTiter-Glo; 1.2% of 140,000 active; HCT116 PTEN-null viability, 60 h; active compounds read low; viability, % at 10 µM;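 active means viability at or below a set limit, 4 SD under the median of all tested compounds, cut at about 3.7% in these data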;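 further: PTEN knockout HCT116 line with beta catenin targeted HCT116 as companion control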
HUVEC inhibit: inhibitors of HUVEC proliferation, primary screen, cell-based, 384-well; CellTiter-Glo luminescence, 72 h; active compounds read low; viability, % at 10 µM (by protocol); 1.1% of 86,000 active; AID 648, 2007;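 active means viability at or below 30%; inactive means viability above 30%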;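 further: 100% = median luminescence of DMSO-only cell control wells on each plate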
Starred values were filed as active, the others as inactive; · = not tested or not shown. This excerpt belongs to a sample that is enriched for hits.

SMILES | H69AR growth 86K | bCat KO growth | Fibroblast inh | HCT116 PTEN-null | HUVEC inhibit
Cc1ccc2sc(NC(=O)CN3C(=O)c4ccccc4C3=O)nc2c1C | · | 96.8 | · | 96.8 | ·
Cc1cnc(NC(=O)CCCc2nc3ccccc3s2)s1 | 71.3 | 14.7 | 35.2* | 9.8 | 29.6*
N#CC1=C(N)C(C#N)(C#N)C2(CCC3(CC2)OCCO3)C2CC3(CC=C12)OCCO3 (stereo not drawn) | 96.7 | 91.5 | 108.0 | 92.1 | 93.8
O=C(/C=C/c1cccs1)Nc1cccc(NC(=O)/C=C/c2cccs2)n1 | · | 35.9 | · | 28.7 | ·
CCOC(=O)N1CCC(n2c(SCC(=O)N3CCC(C)CC3)nc3ccccc3c2=O)CC1 | 30.3* | 42.5 | 104.9 | 53.2 | 87.6
COCc1ccc(O)c2ncccc12 | 1.1* | 2.2* | 3.0* | 2.1* | 6.0*
COc1ccc(C2=NOC(C(=O)NCc3cccs3)C2)cc1OC (stereo not drawn) | 24.2* | 21.8 | 57.9 | 21.4 | 64.6
O=C1c2cccc3c([N+](=O)[O-])ccc(c23)C(=O)N1c1nccs1 | 0.8* | 1.5* | 23.4* | 1.5* | 2.0*
CCn1c(SCC(=O)N2c3ccccc3CCc3ccccc32)nc2c1c(=O)n(C)c(=O)n2C | 14.3* | · | 98.5 | · | 94.4
O=C(/C=C/c1ccccc1)N1CCN(c2c(Cl)cccc2[N+](=O)[O-])CC1 | · | 77.9 | · | 93.7 | ·
CC(C)(C)S(=O)(=O)c1cnc2c(-c3ccc(Cl)cc3)cnn2c1N | · | 2.6* | · | 1.7* | ·
Cc1nc2ncnn2c(N2CCN(c3cccc(C(F)(F)F)c3)CC2)c1C | 33.1* | 24.1 | 94.7 | 27.9 | 82.1
Cc1ccccc1OCCCN1C(=O)C(=O)c2cccc(C)c21 | 16.7* | 52.6 | 81.3 | 43.5 | 74.5
Cc1ccc(Cn2c(=S)[nH]c3ccc(N4CCOCC4)cc3c2=O)o1 | 5.8* | 84.5 | 46.2* | 76.3 | 76.0
COc1ccnc(CSC(N)=Nc2cccc(C(F)(F)F)c2)c1 | · | 80.9 | · | 76.4 | ·
CCn1c(N)c(C(=O)NC)sc1=S | 20.1* | 54.6 | 97.0 | 60.7 | 95.5
Cc1nccc2[nH]c(=O)c(C(=O)NC3CCCCC3C)cc12 (stereo not drawn) | 36.6* | 71.2 | 92.6 | 81.2 | 75.1
COC(=O)Cc1c[nH]c2cccc(OCC(O)CN(Cc3ccc([N+](=O)[O-])cc3)C(C)(C)C)c12 (stereo not drawn) | 39.7* | 38.1 | 96.8 | 35.9 | 83.5
COc1ccc(NC(=O)c2ccccc2NC(=O)COc2ccccc2)cc1 | 85.3 | 95.5 | 90.5 | 92.6 | 30.4
COc1ccc(C(=O)/C=C/c2cn(CN3CCN(C)CC3)c3ccccc23)cc1 | 22.1* | 13.8 | 101.0 | 33.2 | 77.9
Cc1ccc(Nc2nc(N)nc(CN3CCC(C)CC3)n2)c(C)c1 | 32.7* | 93.2 | 94.3 | 85.9 | 86.3
CN(C)S(=O)(=O)n1cnc2ccccc21 | 94.6 | 103.6 | 101.1 | 106.2 | 89.8
CC(=O)Oc1c(Cl)c(N2CCOCC2)c(OC(C)=O)c2ccccc12 | 1.9* | 49.2 | 101.0 | 55.9 | 85.4
CCSC1=C(C#N)C(c2ccc(C)s2)CC(=O)N1 (stereo not drawn) | 80.4 | · | 104.0 | · | 91.2
COc1cc(C2c3c(oc4ccc(C)cc4c3=O)C(=O)N2c2cc(C)ccn2)cc(OC)c1OC (stereo not drawn) | 32.1* | · | 61.9 | · | 70.0
SMILES | H69AR growth 86K | bCat KO growth | Fibroblast inh | HCT116 PTEN-null | HUVEC inhibit
CCCNC(=O)CN(c1cccc(F)c1)S(C)(=O)=O | · | 104.8 | · | 102.7 | ·
O=C(O)c1ccc2c3c(ncnc13)-c1ccccc1C2=O | 64.9 | 33.1 | 22.6* | 14.6 | 40.9
CC(C)Cc1nc2oc3c(N4CCN(C)CC4)ncnc3c2c2c1CCCC2 | 84.2 | 88.6 | 104.1 | 85.2 | 94.4
O=C(c1ccc(F)cc1F)N1CCN(c2ncccn2)CC1 | 100.2 | 109.9 | 103.7 | 102.5 | 92.8
O=C1C=C(c2cccs2)C[C@H](c2ccccc2)[C@H]1n1nnc([N+](=O)[O-])n1 | · | 4.9* | · | 4.4 | ·
Cc1cc(C(=O)CSc2nc3ccccc3c(=O)n2C)c(C)n1Cc1ccc2c(c1)OCO2 | 24.9* | 7.4 | 80.9 | 15.1 | 23.9*
Cc1cccc(C)c1NC(=O)CSCC(=O)c1ccc(O)c(O)c1 | 18.3* | 31.6 | 78.8 | 53.0 | 63.4
O=C1C2C(C(=O)N1/N=C/c1ccc(N3CCCCC3)o1)C1C=CC2C12CC2 (stereo not drawn) | · | 95.9 | · | 102.3 | ·
CC(C)CNC(=O)c1ccc(NC(=O)c2ccccc2[N+](=O)[O-])cc1 | · | 98.7 | · | 111.6 | ·
Cc1ccc(-c2cc(NC(=O)CCl)n(-c3ccccc3)n2)cc1 | 0.9* | 2.6* | 3.3* | 2.0* | 9.6*
CNS(=O)(=O)c1ccc(Cl)nc1 | · | 84.7 | · | 90.7 | ·
O=C(NC(=S)Nc1cccc(NC(=O)c2ccc(Cl)cc2Cl)c1)c1cccs1 | · | 71.2 | · | 64.5 | ·
COc1ccc(C(=O)Nc2ccccc2C(=O)N(Cc2ccco2)C(C(N)=O)C(C)C)cc1 (stereo not drawn) | 5.6* | 1.1* | 41.9* | 1.0* | 64.2
OCCn1c(C(F)(F)F)nc2ccccc21 | 97.1 | 1.0* | 101.9 | 0.4* | 92.1
COc1cccc(-c2cc(C(=O)N3CCN(c4ncccn4)CC3)c3ccccc3n2)c1 | 18.9* | 32.3 | 98.9 | 27.4 | 58.1
O=C(c1cc(-c2cccs2)nc2ccccc12)N1CCN(S(=O)(=O)c2cccc(F)c2)CC1 | 20.8* | 85.4 | 102.3 | 76.4 | 82.7
Cc1ccc(-c2nn(-c3ccccc3)cc2/C=N/NC(=O)c2ccc(Br)o2)cc1 | · | 4.2* | · | 3.8 | ·
Cc1ccc(S(=O)(=O)c2nc(-c3cccs3)oc2NCCCN(C)C)cc1 | · | 76.0 | · | 92.3 | ·
CC(C)(Oc1ccc(Cl)cc1)C(=O)N(Cc1ccccc1)c1ccccn1 | · | 67.7 | · | 61.5 | ·
CCn1nnc(-c2ccccc2NS(=O)(=O)c2ccc(C(=O)OC)cc2)n1 | 16.9* | 42.7 | 103.9 | 41.3 | 85.9
Cc1nc2c(c(C)c1C#N)C(=O)c1ccccc1-2 | · | 86.3 | · | 90.6 | ·
CCc1ccc2nc(SCC(=O)N3CC(=O)Nc4ccccc43)c(C#N)cc2c1 | 5.2* | 11.3 | 65.0 | 15.6 | 32.2
CC1(C)CC(=O)/C(=C\c2cccc([N+](=O)[O-])c2)C(C)(C)N1 | · | 17.9 | · | 8.7 | ·
CNC(=O)N(C1=NCC(C)S1)c1ccc(F)cc1F (stereo not drawn) | 86.6 | 87.1 | 91.6 | 92.2 | 76.0
COc1cc(-c2nnc(-c3ccc(N4CCOCC4)cc3)o2)cc(OC)c1OC | 17.1* | 74.3 | 95.0 | 76.5 | 84.0
O=C(N/N=C/c1cc([N+](=O)[O-])ccc1N1CCNCC1)c1ccc([N+](=O)[O-])cc1 | · | 1.6* | · | 1.1* | ·
CCn1c2ccccc2c2nnc(SCc3ccccc3)nc21 | 61.2 | 76.2 | 89.0 | 67.5 | 89.7
